Assay results reported in article PMC5982514 (Biochemistry, 2018).

Columns and labels:
Assay type in all cases: biochemical
[1] = system: BTK, SYK, ABL, SRC, ALK, EGFR and FLT3; experiment: Kinetic analysis across seven PTKs; conditions: for substrate activity for all kinases tested: panel screen and seven PTKs
Method in brief: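 Kinetics on seven kinases. Final enzyme: 0.3 ng/μL ABL/BTK/SRC/SYK, 1.5 ng/μL FLT3, 2.7 ng/μL ALK/EGFR. Lys-modified peptides at 1–150 μM with 50 μM [γ-33P]ATP, 30 °C; spotted on P81 at 10/20/30 min. Michaelis–Menten fit, or kcat/Km from linear slope (≤75 μM); three runs (FLT3 two).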

EGFR (His6-EGFR^672–998) = EGFR (His6-EGFR^672–998) (Homo sapiens, UniProt P00533); experiment: Michaelis-Menten kinetic analysis, EGFR
Method in brief: (§1)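 His6-tagged intracellular kinase domains were expressed and purified from Sf9 cells and used at 2.7 ng/μL final. Peptides were varied over 1–150 μM with 50 μM [γ-33P]ATP (0.025 μCi/μL) in pH 7.5 HEPES buffer containing 10 mM MgCl2 at 30 °C. Aliquots taken at 10, 20 and 30 min were captured on P81 paper, washed in 75 mM H3PO4 and phosphorimaged. Rates were fitted to Michaelis–Menten, or kcat/Km was taken from the linear slope (≤75 μM). Three experiments.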

FLT3 (GST-FLT3^564–993) = biological target: T1, FLT3 (GST-FLT3^564–993) (Homo sapiens, UniProt P36888); experiment: Michaelis-Menten kinetic analysis, FLT3; conditions: kcat/Km of peptide 2 over peptide 5, mean±sem, two experiments
T1 sequence (P36888 564-993): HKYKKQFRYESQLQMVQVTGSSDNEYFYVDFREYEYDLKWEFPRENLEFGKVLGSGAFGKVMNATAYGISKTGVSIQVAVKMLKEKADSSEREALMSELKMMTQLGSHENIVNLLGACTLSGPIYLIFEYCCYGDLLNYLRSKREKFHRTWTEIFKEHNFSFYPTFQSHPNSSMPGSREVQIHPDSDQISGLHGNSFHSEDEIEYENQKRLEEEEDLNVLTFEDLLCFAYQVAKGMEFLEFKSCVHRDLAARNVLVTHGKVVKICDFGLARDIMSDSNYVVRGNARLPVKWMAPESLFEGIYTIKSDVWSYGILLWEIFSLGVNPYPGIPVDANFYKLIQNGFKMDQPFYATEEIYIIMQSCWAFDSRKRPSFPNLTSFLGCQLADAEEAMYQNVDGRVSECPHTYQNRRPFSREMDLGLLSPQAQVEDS
Method in brief: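 GST-FLT3 (residues 564–993) was expressed in HEK293T, glutathione-purified and used at 1.5 ng/μL. Peptides at 1–150 μM were reacted with 50 μM [γ-33P]ATP (0.025 μCi/μL) in 50 mM HEPES pH 7.5, 10 mM MgCl2, 1 mM DTT at 30 °C. Timepoints at 10, 20 and 30 min were spotted on P81 paper and phosphorimaged. Initial rates were fitted to Michaelis–Menten, or kcat/Km was derived from the slope up to 75 μM. Two experiments.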

Abl = Abl (Homo sapiens, UniProt P00519); experiment: Michaelis-Menten kinetic analysis, Abl; conditions: for catalytic parameters compared with consensus peptides: consensus peptides of ref [15]
Syk (GST fusion) = Syk (GST fusion) (Homo sapiens, UniProt P43405); experiment: Michaelis-Menten kinetic analysis, Syk; conditions: kcat/Km of peptide 2 over peptide 5, mean±sem, three experiments
Method in brief: (§2)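 GST-fused kinases were expressed in HEK293T and purified on glutathione Sepharose, then used at 0.3 ng/μL. Peptides (Lys-substituted C-termini) were titrated from 1 to 150 μM with 50 μM [γ-33P]ATP (0.025 μCi/μL) in HEPES pH 7.5/NaCl/MgCl2/DTT/Tween 20 buffer at 30 °C. Aliquots at 10–30 min went onto P81 paper for phosphorimaging. kcat/Km came from a Michaelis–Menten fit or the linear slope (≤75 μM). Three experiments.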

BTK (GST fusion) = BTK (GST fusion) (Homo sapiens, UniProt Q06187); experiment: Michaelis-Menten kinetic analysis, BTK
Method in brief: as §2

Src (GST fusion) = Src (GST fusion) (Homo sapiens, UniProt P12931); experiment: Michaelis-Menten kinetic analysis, Src; conditions: consensus peptides of ref [15]
Method in brief: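 GST-SRC from HEK293T, glutathione-Sepharose purified, 0.3 ng/μL final. Peptides with C-terminal Gly→Lys at 1–150 μM, in HEPES pH 7.5/NaCl/MgCl2/DTT/Tween 20 with 50 μM [γ-33P]ATP at 30 °C. Aliquots at 10, 20 and 30 min spotted on P81, H3PO4-washed, phosphorimaged. Initial rates fit to Michaelis–Menten, or kcat/Km from linear slope (≤75 μM); mean ± SEM of three experiments.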

ALK (His6-ALK^1090–1416) = ALK (His6-ALK^1090–1416) (Homo sapiens, UniProt Q9UM73); experiment: Michaelis-Menten kinetic analysis, ALK; conditions: kcat/Km of peptide 2 over peptide 5, mean±sem, three experiments
Method in brief: as §1

[2] = kcat/Km of peptide 2 over peptide 5, mean±sem, three experiments

Chain of Abl (P00519 whole entry, the tested form may be a part): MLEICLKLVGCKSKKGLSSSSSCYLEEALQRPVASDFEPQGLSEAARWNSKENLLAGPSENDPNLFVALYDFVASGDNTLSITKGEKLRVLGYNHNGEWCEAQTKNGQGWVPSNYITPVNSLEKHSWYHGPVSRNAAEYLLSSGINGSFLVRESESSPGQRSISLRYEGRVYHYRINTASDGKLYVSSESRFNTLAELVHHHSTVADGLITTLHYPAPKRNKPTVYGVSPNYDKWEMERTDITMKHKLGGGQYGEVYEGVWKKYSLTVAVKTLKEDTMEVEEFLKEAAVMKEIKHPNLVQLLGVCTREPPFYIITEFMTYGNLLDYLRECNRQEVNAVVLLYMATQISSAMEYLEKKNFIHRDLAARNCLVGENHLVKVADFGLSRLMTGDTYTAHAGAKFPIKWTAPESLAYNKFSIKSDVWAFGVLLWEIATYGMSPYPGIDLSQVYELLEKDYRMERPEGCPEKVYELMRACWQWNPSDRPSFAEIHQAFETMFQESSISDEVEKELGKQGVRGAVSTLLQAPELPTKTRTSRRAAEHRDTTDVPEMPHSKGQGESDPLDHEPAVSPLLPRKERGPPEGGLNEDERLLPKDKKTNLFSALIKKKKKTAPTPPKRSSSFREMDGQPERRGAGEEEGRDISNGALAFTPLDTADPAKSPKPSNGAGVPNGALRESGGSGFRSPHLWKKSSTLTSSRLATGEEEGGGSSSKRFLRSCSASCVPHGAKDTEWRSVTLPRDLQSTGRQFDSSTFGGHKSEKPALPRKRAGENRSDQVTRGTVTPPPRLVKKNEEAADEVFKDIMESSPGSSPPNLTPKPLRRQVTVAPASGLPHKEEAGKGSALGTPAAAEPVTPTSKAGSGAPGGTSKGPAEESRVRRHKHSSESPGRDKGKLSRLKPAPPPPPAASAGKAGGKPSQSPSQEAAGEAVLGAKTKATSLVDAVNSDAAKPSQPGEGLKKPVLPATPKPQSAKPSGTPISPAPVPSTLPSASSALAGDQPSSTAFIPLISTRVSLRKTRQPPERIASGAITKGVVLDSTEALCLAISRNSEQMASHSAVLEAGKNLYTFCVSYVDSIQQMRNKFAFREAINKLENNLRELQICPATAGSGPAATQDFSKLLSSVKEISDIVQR
Chain of BTK (GST fusion) (Q06187 whole entry, the tested form may be a part): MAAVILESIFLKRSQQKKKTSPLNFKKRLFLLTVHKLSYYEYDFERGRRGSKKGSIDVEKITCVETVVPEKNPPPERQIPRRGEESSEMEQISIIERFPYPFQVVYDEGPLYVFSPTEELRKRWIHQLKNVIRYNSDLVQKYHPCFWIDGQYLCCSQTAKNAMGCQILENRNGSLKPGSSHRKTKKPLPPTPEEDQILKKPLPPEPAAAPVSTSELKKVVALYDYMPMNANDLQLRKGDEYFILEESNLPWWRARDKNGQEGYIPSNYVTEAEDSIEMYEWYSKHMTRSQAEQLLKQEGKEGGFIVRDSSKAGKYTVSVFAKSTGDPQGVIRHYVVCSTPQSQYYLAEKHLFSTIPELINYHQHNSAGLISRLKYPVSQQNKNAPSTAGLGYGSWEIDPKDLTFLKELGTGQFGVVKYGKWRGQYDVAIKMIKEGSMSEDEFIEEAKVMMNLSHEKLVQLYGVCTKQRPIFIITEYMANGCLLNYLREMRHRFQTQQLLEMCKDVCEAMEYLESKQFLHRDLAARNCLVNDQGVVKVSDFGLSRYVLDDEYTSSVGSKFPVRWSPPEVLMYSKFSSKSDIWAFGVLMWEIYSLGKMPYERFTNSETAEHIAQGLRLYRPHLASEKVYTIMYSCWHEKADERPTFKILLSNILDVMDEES
Chain of ALK (His6-ALK^1090–1416) (Q9UM73 1090-1416): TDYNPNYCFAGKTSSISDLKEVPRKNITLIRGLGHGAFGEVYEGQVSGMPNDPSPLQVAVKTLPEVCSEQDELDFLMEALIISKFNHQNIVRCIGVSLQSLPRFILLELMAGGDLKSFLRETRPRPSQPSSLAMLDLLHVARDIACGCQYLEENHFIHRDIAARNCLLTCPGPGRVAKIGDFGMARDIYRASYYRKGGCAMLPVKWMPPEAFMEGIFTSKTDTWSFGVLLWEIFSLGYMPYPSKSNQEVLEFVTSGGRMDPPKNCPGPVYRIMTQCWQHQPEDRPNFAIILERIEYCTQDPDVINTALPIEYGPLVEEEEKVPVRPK

| Sequence | preference of RTKs ([1]; RTKs among the kinases examined, generally, peptide 2 vs peptide 5) | substrate activity for all kinases tested [1] | 2/5 kcat/Km ratio (EGFR (His6-EGFR^672–998); [2]) | kinase preference between peptides 2 and 5 (EGFR (His6-EGFR^672–998); specificity constant) | 2/5 kcat/Km ratio (FLT3 (GST-FLT3^564–993)) | catalytic parameters compared with consensus peptides (Abl) | 2/5 kcat/Km ratio (Abl; [2]) | 2/5 kcat/Km ratio (Syk (GST fusion)) | 2/5 kcat/Km ratio (BTK (GST fusion); [2]) | catalytic parameters compared with consensus peptides (Src (GST fusion)) | 2/5 kcat/Km ratio (ALK (His6-ALK^1090–1416)) | preference of NRTKs ([1]; NRTKs among the kinases examined, peptide 5 vs peptide 2) | kinase preference between peptides 2 and 5 (Abl; specificity constant) | kinase preference between peptides 2 and 5 (BTK (GST fusion); specificity constant) |
| --- | --- | --- | --- | --- | --- | --- | --- | --- | --- | --- | --- | --- | --- | --- |
| EDPIYVTLE [Peptide 2] | generally preferred over peptide 5 for RTKs | successful substrates for all kinases tested | 5.8 ± 0.2 | more substantial preference | 1.43 ± 0.07 | rivaled those determined with consensus peptides | 0.13 ± 0.01 | 1.8 ± 0.2 | 0.31 ± 0.01 | rivaled those determined with consensus peptides | 1.23 ± 0.02 |  |  |  |
| DEAIYATVA [Peptide 5] |  | successful substrates for all kinases tested |  |  |  | rivaled those determined with consensus peptides |  |  |  | rivaled those determined with consensus peptides |  | the reverse preference was seen for NRTKs | more substantial preference | more substantial preference |
